Results: ChEMBL document CHEMBL4513216, “Probing the Open Global Health Chemical Diversity Library for Multistage-Active Starting Points for Next-Generation Antimalarials” (ACS Infect Dis, 2020)

Test: Toxicity liver stage against HepG2, at 10uM
Format: cell-based
Parameters: test concentration 10 uM, cell line HepG2-A16-CD81EGFP
Details: human, HepG2-A16-CD81EGFP cells; read-out: INHIBITION
How it was run: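 Uninfected HepG2-A16-CD81EGFP cells, 3 × 10^3 per well, 1536-well, plated on prespotted compound at 10 μM final, parasite-free screening media added to match infected plates; puromycin 10 μM positive, DMSO 0.5% negative; run in parallel with 48 h PbLuc assay at 37 °C, 5% CO2; viability by CellTiter-Glo luminescence, normalized to controls.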

Row | SMILES | cytotoxicity at 10 µM
1 | Cc1nccc(-c2cccc(NCc3nc(C(C)C)no3)c2)n1 | 5.75%
2 | Cc1csc(CN2CC[C@H]3C(=O)N(c4cccnc4)CCO[C@H]3C2)n1 | 6.31%
3 | COCCNC(=O)c1nc2c(s1)CCCN2Cc1ccccc1 | 12.6%
4 | O=C(c1nc2c(s1)CCCN2CC1CC1)N1CCOCC1 | 11.2%
5 | O=C(c1ccno1)N1CCC2(CC(=O)N(c3ccc4c(c3)OCO4)C2)C1 (stereo unspecified) | 9.82%
6 | Cn1cccc1C(=O)N1CCC2(CCCN2S(C)(=O)=O)CC1 | 5.13%
7 | CCS(=O)(=O)N1CCCC2(COCCN(c3nncs3)C2)C1 (stereo unspecified) | 7.77%
8 | Nc1ncc(-c2ccc(F)cc2)c(C2CCCNC2)n1 (stereo unspecified) | 0.109%
9 | O[C@@H]1C[C@H]2CN(Cc3ccccc3Cl)[C@H](Cc3ccccc3)CN2C1 | -2.51%
10 | CCn1cc(CN2CCN(CC(O)c3ccc(C)cc3C)CC2)c(C)n1 (stereo unspecified) | -0.664%
11 | Cc1nc2ccc(C(=O)N3C[C@@H](O)[C@H](N4CCCC4)C3)cc2[nH]1 | -8.66%
12 | NCc1cnn(-c2ccccc2C(=O)NCc2ccccc2Cl)c1 | -3.52%
13 | COCCC(=O)N1CCCC(c2nc(O)cc(-c3ccncc3)n2)C1 (stereo unspecified) | -24.9%
14 | Cc1ncsc1-c1nnc(C2CCN(Cc3ccccc3)CC2)o1 | -6.39%
15 | c1cnc(-c2cnc(N3CCSCC3)nc2C2CCCO2)cn1 (stereo unspecified) | 4.4%
16 | Cc1cccc(-n2cnc(Cl)c2CO)c1 | -11.8%
17 | CC1(C)COCCN1C(=O)c1ccc(Cn2cncn2)cc1 | -5.85%
18 | CS(=O)(=O)N1CCC(C(=O)Nc2nnc(C(F)(F)F)[nH]2)CC1 | 9.52%
19 | CCOC(C)C(=O)Nc1cc(S(=O)(=O)NC2CC2)ccc1F (stereo unspecified) | -7.51%
20 | CC(=O)N1CCC(Oc2ccc(C#N)cc2)CC1 | -83.4%
21 | O=C(O)CCc1ccc(S(=O)(=O)Nc2cnn(CC(F)(F)F)c2)cc1 | -7.52%
22 | CCN(C(=O)Cc1ccc(NCc2nccn2C)cc1)c1ccccc1 | -2.09%
23 | CC(=O)NC1CCN(C(=O)Nc2cccc(SC(F)F)c2)CC1 | -0.598%

Row | SMILES | cytotoxicity at 10 µM
24 | Cc1cccc(C(=O)N(CC(=O)O)CC(C)C)c1 | -14.3%
25 | CN(CCOCC1CC1)C(=O)Nc1ccc([S+](C)[O-])cc1 (stereo unspecified) | 19.4%
26 | CC(Oc1cc(Cl)cc(Cl)c1)C(=O)NCCOCC(N)=O (stereo unspecified) | -5.82%
27 | COc1cc(CNC(=O)c2csc(Br)c2)ccn1 | -5.76%
28 | Cn1cc(C2(C)CN(Cc3ccc(N4CCCC4)nc3)CCO2)cn1 (stereo unspecified) | 8.32%
29 | Cn1c(NC(=O)CNC(=O)C2CCCC2)nc2cc(Cl)ccc21 | -4.53%
30 | COCCN(CCC#N)S(=O)(=O)c1cc(F)ccc1F | -9.91%
31 | CN(CC(=O)N1CCCC1c1noc(C2CC2)n1)S(C)(=O)=O (stereo unspecified) | -8.2%
32 | O=C(Cn1cccn1)NCC(c1cccs1)N1CCCC1 (stereo unspecified) | 11.9%
33 | NC(=O)NC(=O)CCN1CCCC1c1cccc2c1OCCO2 (stereo unspecified) | -5.35%
34 | CS(=O)(=O)NCCC1CCCCN1C(=O)NCCc1ccccc1 (stereo unspecified) | -6%
35 | Cc1cnn(CC(C)NCc2nc(-c3ccoc3)no2)c1 (stereo unspecified) | 23.3%
36 | Cc1nc(-c2ccsc2)ccc1C(=O)N(C)CC1CC1 | 2.83%
37 | CCOC(C)c1noc(CN2CCN(CC3CCCC3)CC2)n1 (stereo unspecified) | -13.2%
38 | CC(NC(=O)c1sccc1C1CC1)c1ccc2c(c1)CC(=O)N2 (stereo unspecified) | 1.66%
39 | Cc1cc(C)c(CNC(=O)NC2CCOCC2)c(=O)[nH]1 | -7.05%
40 | O=C(CC1CCCO1)Nc1ccn(Cc2cccc3cccnc23)n1 (stereo unspecified) | 2.17%
41 | CCC(C)(C)NC(=O)Nc1nnc(-c2ccccn2)s1 | 6.39%
42 | Cc1occc1C(=O)NCCOc1ccc(C(F)(F)F)cn1 | -7.62%
43 | COc1ccccc1C(C)(C)NCc1ccco1 | 5.95%
44 | N#CCCN(c1ccc(F)cc1)S(=O)(=O)CC1CCCCO1 (stereo unspecified) | 5.65%
45 | CSc1nc(C2CC2)nc(C)c1C(=O)NCc1cc(C)on1 | -11.7%
46 | CCN(Cc1noc(C(C)(C)C)n1)Cc1ccc(C#N)cc1F | -4.45%

Row | SMILES | cytotoxicity at 10 µM
47 | Cc1noc(C)c1CN(C)Cn1c(=O)n(C)c2ccccc21 | 5.25%
48 | NC(=O)Nc1cc(Br)cnc1OCC(F)(F)F | 8.28%
49 | NC(=O)c1cccc(CCNCc2cccs2)c1 | 1.68%
50 | C1CCC(N2CCCN(c3nc(C4CC4)no3)CC2)C1 | -9.13%
51 | O=C(Nc1ccnn1Cc1ccc(Cl)cc1)C1CCS(=O)(=O)C1 (stereo unspecified) | 10.9%
52 | CC(CCc1ccccc1)CC(=O)NC1CCN(CC(N)=O)CC1 (stereo unspecified) | 9.04%
53 | CC(Cn1cccn1)NS(=O)(=O)Cc1ccccc1 (stereo unspecified) | 6.8%
54 | Cc1cnn(CC2CCCN2Cc2cc(=O)n3ccccc3n2)c1 (stereo unspecified) | -1.61%
55 | OC1CCN(Cc2cc3c(cc2Br)OCCO3)CC1 | 7.73%
56 | CC1(C)C[C@H](CCNC(=O)c2ccncc2)c2ccccc2O1 | -5.55%
57 | O=C1CCC2(CCOC2)CN1Cc1nc2ccc(Cl)cc2[nH]1 (stereo unspecified) | 1.9%
58 | Cc1nn(C)cc1CN(C)c1nccc(-c2cn(C)nc2C)n1 | 20.2%
59 | CN(C(=O)CC1=CCCCC1)C1CCCN(C2Cc3ccccc3C2)C1 (stereo unspecified) | -0.296%
60 | CCOc1ccnc(N2CCN(Cc3ncccc3C)CC2)n1 | -7.32%
61 | CNc1cc(C)nc(N2CCC3(CC2)[C@H](O)C[C@@H]3OCCN(C)C)n1 | -1.26%
62 | CCCc1ccc(CN2CCN(C(=O)NCC)[C@H]3CS(=O)(=O)C[C@H]32)o1 | 2.71%
63 | Cc1cc(CN2CCC(CNC(=O)Cc3ccc(F)cc3)C2)[nH]n1 (stereo unspecified) | -139%
64 | COc1ccc(F)cc1NC(=O)NCC1(CN2CCOCC2)CC1 | 3.18%
65 | COCCC1(C(=O)O)CCCN(CCOCc2ccccc2)C1 (stereo unspecified) | -12.3%
66 | CC(C)[C@@H]1CN(CC(=O)NCc2ccco2)C[C@H]1NS(=O)(=O)N(C)C | 6.11%
67 | CC(C)[C@H]1CN(Cc2ccccn2)C[C@@H]1NC(=O)CCS(C)(=O)=O | -7.04%
68 | CSCCCN1CCn2nc(CNC(=O)N(C)C)cc2C1 | -2.66%
69 | Cc1ccccc1Oc1ncccc1CNC1CCC1 | -1.27%

Row | SMILES | cytotoxicity at 10 µM
70 | CC(c1ccncn1)N(C)Cc1cc(O)c2cc(F)ccc2n1 (stereo unspecified) | -2%
71 | N#CC1CCN(C(=O)CN2CC(c3ccccc3)CC2=O)CC1 (stereo unspecified) | -0.745%
72 | Cc1cc2nc(C(C)C)cc(NCC(c3ccccn3)N(C)C)n2n1 (stereo unspecified) | -1.63%
73 | Cc1ncccc1OC1(C(=O)NCCC2CCCN2C)CCNCC1 (stereo unspecified) | 2.18%
74 | O=C(COCC(F)(F)C(F)F)N1CCC2(CCCN(CC3CC3)C2=O)C1 (stereo unspecified) | 4.46%
75 | CC(CN1CCOCC1)NCc1nncn1C1CCCCC1 (stereo unspecified) | 1.52%
76 | O=C(CN1CCCCC1)Nc1ncc(Br)cc1Br | -9.58%
77 | CN(c1ccncn1)C1CC2(CCN(C(=O)c3ccsc3)C2)C1 (stereo unspecified) | 4.02%
78 | CCn1cnnc1CNC(=O)N1CCN(c2nccs2)CC1 | -2.72%
79 | CSCC(=O)N1CCCC(c2cc(C)[nH]n2)C1 (stereo unspecified) | -11.3%
80 | Cc1cnn(C2CCCN(C(=O)c3ccccc3-n3cnnn3)C2)c1 (stereo unspecified) | -6.92%
81 | Cc1cc(C)c(CNC(=O)N2CCCC2c2cccc(F)c2)c(=O)[nH]1 (stereo unspecified) | 5.22%
82 | CCOc1cccc2c1OCC(C(=O)NS(=O)(=O)c1ccc(Cl)s1)=C2 | -3.21%
83 | Cc1nc(C)n(CC2CCCCN2c2ncnc3ccsc23)n1 (stereo unspecified) | -2.04%
84 | COC(=O)c1cccn1C1CCN(C(=O)c2cn[nH]c2C)CC1 | -7.64%
85 | CCOc1nnc(CN2CCC(N(C)Cc3noc(C)n3)C2)s1 (stereo unspecified) | -7.3%
86 | Cc1cc(C)c(CNC(=O)NCC(O)c2cccc(F)c2)c(=O)[nH]1 (stereo unspecified) | -4.37%
87 | CCOc1cc(C(=O)N2CCCC(n3cncn3)C2)ccc1C (stereo unspecified) | -4.35%
88 | O=C(NCCOc1ccc2c(c1)CCC2)N1CCS(=O)(=O)CC1 | -1.71%
89 | c1cnnc(N2CCCC2CNCc2nc(-c3ccsc3)no2)c1 (stereo unspecified) | -7.7%
90 | COc1cccc(COCC(=O)N2CCCC(N3CCCC3)CC2)c1 (stereo unspecified) | -4.82%
91 | Cc1nn(C)c(N2CCOCC2)c1CNC1CCN(C(C)(C)C)CC1 | -3.66%
92 | Cn1c(NCC(O)c2ccc(F)cc2F)c(C#N)c(=O)n(C)c1=O (stereo unspecified) | -10.9%

Row | SMILES | cytotoxicity at 10 µM
93 | CC1=NN(c2ccc(C(=O)N3CCCC(n4ccnc4)C3)cc2)CC1 (stereo unspecified) | -15.6%
94 | COc1ncccc1CNc1cc(N2CCCC2CO)ncn1 (stereo unspecified) | -12.6%
95 | c1ncn(CC2CN(Cc3noc(C4CC4)n3)CCO2)n1 (stereo unspecified) | 1.59%
96 | CC(C)Oc1ncccc1CNC(=O)c1cc[nH]n1 | -9.12%
97 | Cc1nc(C)n(C2CCCN(C(=O)c3ccc(N(C)C)nn3)C2)n1 (stereo unspecified) | 0.722%
98 | CC(C)N1CCC2(CC1)C(=O)N(c1cccnc1)c1ccc(F)cc12 | 12.4%
99 | Cc1cc(C[C@@H]2COC[C@H]2NCc2ccc(C(C)C)cc2)on1 | -30.4%
100 | CC(C)NC(=O)N1CCC2(C1)CN(c1ccsc1)C(=O)CN2C (stereo unspecified) | 1.18%
101 | COc1c(CNCc2nnc3n2CCCCC3)c(C(C)C)nn1C | 11.5%
102 | COc1cccc(CN(Cc2ncc[nH]2)Cc2ccco2)c1 | -8.01%
103 | CN(C)c1nc(N2CCCC2)nc2c1CCN(C(=O)c1ccco1)CC2 | 14.4%
104 | O=C1C[C@H]2[C@H](CCN2Cc2ccccn2)N1CC1CC1 | 5.8%
105 | COc1ccc(CN2C[C@@H]3OCCN(CC4CCCO4)[C@@H]3C2)cc1 (stereo partly specified) | -0.851%
106 | Cc1cccc(C(=O)N2C[C@@H](OCc3cccnc3)[C@H]3OCCC[C@@H]32)n1 | -1.75%
107 | OCCN1CCC2(CCc3cc(-c4ccoc4)ccc32)CC1 | -0.582%
108 | CN(C)C(=O)NCc1ncn2c1CN(Cc1ccco1)CCC2 | 8.22%
109 | COc1cccc(CSC=C2Nc3ccccc3S(=O)(=O)N2)c1 | 3.7%
110 | CN(C)C(=O)N1C[C@H]2CC[C@@H](C1)N(Cc1nnc(C3CC3)o1)C2 | 0.266%
111 | CSc1ccccc1CN1C[C@H]2CC[C@@H](C1)N(CC1CC1)C2=O | -4.81%
